Experimental data published in ChEMBL document CHEMBL3259783, “Inhibitory effects of novel synthetic methimazole derivatives on mushroom tyrosinase and melanogenesis” (Bioorg Med Chem, 2014).
pIC50, pKi: −log10 of the molar value. Activity calls are given as the source filed them. The rule behind the calls is not given here.

Tests used:
Tyrosinase [1] = biological target: T1, Tyrosinase (Agaricus bisporus, UniProt O42713); assay: (§1) Inhibition of mushroom tyrosinase-mediated L-tyrosine hydroxylation after 30 mins by ELISA
T1 sequence (O42713 whole entry): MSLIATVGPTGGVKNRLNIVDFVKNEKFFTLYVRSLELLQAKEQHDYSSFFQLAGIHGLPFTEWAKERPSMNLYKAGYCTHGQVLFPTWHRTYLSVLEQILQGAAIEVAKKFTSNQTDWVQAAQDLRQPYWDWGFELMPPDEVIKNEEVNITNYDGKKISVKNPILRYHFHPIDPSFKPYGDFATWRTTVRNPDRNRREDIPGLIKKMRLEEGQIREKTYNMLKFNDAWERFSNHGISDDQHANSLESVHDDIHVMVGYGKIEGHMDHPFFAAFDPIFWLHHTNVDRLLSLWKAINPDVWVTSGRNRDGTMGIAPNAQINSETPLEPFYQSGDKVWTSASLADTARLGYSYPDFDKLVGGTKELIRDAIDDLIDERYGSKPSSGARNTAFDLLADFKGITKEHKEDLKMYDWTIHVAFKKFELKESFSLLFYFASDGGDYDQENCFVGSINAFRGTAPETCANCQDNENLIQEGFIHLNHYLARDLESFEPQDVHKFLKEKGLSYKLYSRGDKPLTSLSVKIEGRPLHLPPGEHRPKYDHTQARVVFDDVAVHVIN
Method in brief: (§2)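 Mushroom tyrosinase with L-tyrosine substrate; dipotassium hydrogen phosphate buffer as vehicle control. Mixture held 25 °C for 30 min, dopachrome read at 475 nm. Inhibition % = (1 − ABSsample/ABScontrol) × 100. IC50 from regression of the dose–response curve; triplicate, mean ± SD of 3 independent runs.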

Tyrosinase [2] = biological target: T1, Tyrosinase; assay: Mixed-type inhibition of mushroom tyrosinase-mediated L-tyrosine oxidation assessed as enzyme-inhibitor complex after 10 mins by Lineweaver-Burk plot analysis
[3] = Cytotoxicity against mouse B16/F10 cells at 2 mM after 24 hrs by MTT assay; type: cell-based; conditions: b16-f10, 24 h, 2000 µM
Method in brief: (§3)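 B16/F10 cells in DMEM with 10% FBS, penicillin, streptomycin and amphotericin at 37 °C, 5% CO2. Seeded 3 × 10^4 per well, adhered 24 h, exposed to 1 or 2 mM compound in fresh DMEM for 24 h. MTT (0.5 mg/mL in PBS) added for 40 min at 37 °C; formazan dissolved in DMSO, A570 read. Viability as % of untreated control; triplicate.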

[4] = biological target: T2, Tyrosinase (Agaricus bisporus) (UniProt O42713); assay: as §1; method in brief: as §2
T2 sequence (whole entry): T1 sequence (O42713 whole entry)

[5] = biological target: T2, Tyrosinase (Agaricus bisporus); assay: Mixed-type inhibition of mushroom tyrosinase-mediated L-tyrosine oxidation assessed as enzyme-substrate-inhibitor complex after 10 mins by Lineweaver-Burk plot analysis
[6] = Cytotoxicity against mouse B16/F10 cells at 1 mM after 24 hrs by MTT assay; type: cell-based; conditions: b16-f10, 24 h, 1000 µM; method in brief: as §3
B16-F10 = assay: (§4) Antimelanogenic activity in mouse B16/F10 cells assessed as inhibition of alpha-MSH-induced melanin formation at 1 mM after 24 hrs by ELISA relative to control; type: functional
Method in brief: (§5)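 B16/F10 cells seeded 1 × 10^5 per well, grown 48 h at 37 °C, 5% CO2; stimulated with 100 nM α-MSH for 24 h, then exposed to 1 mM test agent (kojic acid reference) for 24 h. After PBS washes, pellets dissolved in 1 N NaOH/10% DMSO, 1 h at 80 °C; A405 read. Content = sample/control × 100%; triplicate, mean ± SD.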

Tyrosinase [7] = biological target: T1, Tyrosinase; assay: Noncompetitive inhibition of mushroom tyrosinase-mediated L-tyrosine oxidation assessed as enzyme-inhibitor complex after 10 mins by Lineweaver-Burk plot analysis
[8] = biological target: T2, Tyrosinase (Agaricus bisporus); assay: Noncompetitive inhibition of mushroom tyrosinase-mediated L-tyrosine oxidation assessed as enzyme-substrate-inhibitor complex after 10 mins by Lineweaver-Burk plot analysis
[9] = as §4; type: functional; conditions: B16-F10, 24 h; method in brief: as §5

Compound | pIC50 (Tyrosinase [1]) | inhibition [4] | inhibition at 1000 µM [9] [%] | further results
COC(=O)C(N)Cn1ccn(C)c1=S (stereo not drawn) |  | inactive |  | 
Cn1ccn(C(=O)OC(C)(C)C)c1=S | 2.84 | Dose-dependent effect | 49.3 | pKi (Tyrosinase [7]): 2.76; Kis [8]: 1.75 mM; Activity [6]: Non-toxic; Activity [3]: Non-toxic
COC(=O)C(Cn1ccn(C)c1=S)NC(=O)OC(C)(C)C (stereo not drawn) |  | inactive |  | 
O=c1cc(CO)occ1O [KOJIC ACID] |  |  | 56.9 | 

Now from value to compound, other results behind:

pIC50 (Tyrosinase [1]) | inhibition [4] | Compound | inhibition at 1000 µM [9] [%] | further results
2.84 |  | Cn1cc[nH]c1=S [METHIMAZOLE] |  | pKi (Tyrosinase [2]): 3.33; Activity [3]: Toxic
2.39 | Dose-dependent effect | Sc1ncc[nH]1 |  | pKi (Tyrosinase [2]): 3.24; Kis [5]: 2.8 mM; Activity [6]: Toxic; inhibition (B16-F10): Active
 | inactive | Cn1ccn(CC(N)C(=O)O)c1=S (stereo not drawn) |  | 
 | Dose-dependent effect | Cn1ccnc1S [METHIMAZOLE] | 88.7 | Kis [5]: 1.91 mM
